Screening results deposited in PubChem BioAssay by NMMLSC.
This is a sample that favours compounds with a hit; in the whole collection about 1.1% have one here.
DSG3 Ab inh – inhibitors of pemphigus antibody binding to human desmoglein-3. P32926. AID 588358. binding (percent of control), % at 10 µM. DSG3-coupled beads, scFv-anti-DSG3-GFP binding, flow cytometry; active compounds read low. 310,000 compounds, 0.48% hits;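 active = binding more than 3 SD below its plate's average and above zero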;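 also: hits lower antibody fragment binding to DSG3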
Arrestin-AP2 inh – inhibitors of human beta-arrestin and AP2 interaction | FITC-arrestin peptide / GST-AP2 beads, flow cytometry; AP2 beta2 appendage carries R879A mutation | inhibition, % at 10 µM | 340,000 compounds, 0.31% hits;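 active = inhibition above a set limit, near 3 SD of compounds lacking own fluorescence, cut at about 54% in these data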;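 also: plate controls were DMSO wells for no effect and 5 µM unlabelled arrestin peptide for full effect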
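System: GST-AP2 R879A glutathione beads. Medium: PBS with 0.05% Tween 20 and 0.1% BSA. Also added: FITC-arrestin peptide, 50 nM. Incubation: 12 min plus 1 h, RT. Measured by: high-throughput flow cytometry of beads, ex 488, em 535 nm. Evaluation: percent drop in bead-associated FITC signal.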
Avidin bead fluor – avidin bead compound fluorescence profile | Avidin beads, compound fluorescence 488/530 nm, flow cytometry; active compounds read high | fluorescence (KMESF) at 10 µM | 220,000 compounds, 0.38% hits | AID 1775; in the data active = fluorescence above about 47
GSH bead fluor – GSH bead compound fluorescence profile; fluorescence (KMESF) at 10 µM; 190,000 compounds, 0.25% hits; GSH beads flow cytometry, compound fluorescence 488/530 nm; active compounds read high; in the data active = fluorescence above about 89;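 also: glutathione beads carrying GST-tagged Bcl family fusion proteins plus one bare bead set; values are compound well signal with DMSO vehicle wells as background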
Arr-AP2 CP1 – blocks beta-arrestin peptide binding to human AP2 | shares compounds with Arrestin-AP2 inh | GST-AP2 beads, FITC arrestin peptide binding, flow cytometry; GST-fused beta2-adaptin appendage, R879A mutant | inhibition, % at 10 µM | 1,300 compounds, 2% hits | AID 504908;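 active = inhibition above a set limit, roughly 3 SD of non-fluorescent compound noise, cut at about 38% in these data; inactive = inhibition at or below that limit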;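 also: loss of bead fluorescence from 50 nM FITC arrestin peptide bound to appendage; 0% = negative control wells and 100% = excess unlabelled arrestin peptide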
Target sequence (P63010 whole entry, looked up, the tested form may be a part, one chain of several): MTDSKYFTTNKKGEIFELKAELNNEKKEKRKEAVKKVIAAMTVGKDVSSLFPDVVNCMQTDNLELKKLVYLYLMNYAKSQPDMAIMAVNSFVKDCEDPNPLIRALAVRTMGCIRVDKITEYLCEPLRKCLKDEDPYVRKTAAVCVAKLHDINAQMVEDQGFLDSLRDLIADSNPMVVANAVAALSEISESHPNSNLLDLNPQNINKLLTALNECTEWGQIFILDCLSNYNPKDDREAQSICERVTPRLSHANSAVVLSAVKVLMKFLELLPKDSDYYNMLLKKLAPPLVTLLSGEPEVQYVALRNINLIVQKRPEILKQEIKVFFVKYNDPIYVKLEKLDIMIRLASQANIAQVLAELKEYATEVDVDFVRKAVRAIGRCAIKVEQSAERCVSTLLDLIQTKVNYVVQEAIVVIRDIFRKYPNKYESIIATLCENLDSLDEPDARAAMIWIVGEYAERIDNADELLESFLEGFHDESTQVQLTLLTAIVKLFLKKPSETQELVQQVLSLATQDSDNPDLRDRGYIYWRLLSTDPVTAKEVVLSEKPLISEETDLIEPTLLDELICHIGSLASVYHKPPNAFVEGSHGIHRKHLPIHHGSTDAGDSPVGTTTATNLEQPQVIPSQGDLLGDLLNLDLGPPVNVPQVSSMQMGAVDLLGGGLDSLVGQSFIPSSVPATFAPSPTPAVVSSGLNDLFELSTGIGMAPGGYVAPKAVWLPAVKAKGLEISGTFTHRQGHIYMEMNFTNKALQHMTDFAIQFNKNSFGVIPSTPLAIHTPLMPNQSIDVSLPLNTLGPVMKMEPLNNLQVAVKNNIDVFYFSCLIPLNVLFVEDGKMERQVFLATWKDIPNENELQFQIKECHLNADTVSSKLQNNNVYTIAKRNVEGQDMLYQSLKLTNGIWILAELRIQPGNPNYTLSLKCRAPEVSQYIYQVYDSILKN
GST-FITC bead – GST-GSH bead binding interference, counter-screen. GST-fluorescein binding to GSH beads, fluorescence. 1,300 compounds, 2% hits. inhibition, % at 10 µM. shares compounds with Arrestin-AP2 inh. AID 588338;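 active = inhibition above 50%, about 3 SD of the inhibition seen with non-fluorescent compounds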;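 also: fluorescein maleimide labelled GST captured on 4 micron glutathione beads; higher means more loss of bead fluorescence from quenching or blocked binding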
* hit, by the source's call; x = no result shown.

SMILES	DSG3 Ab inh	Arrestin-AP2 inh	Avidin bead fluor	GSH bead fluor	others
CCNc1ccc2noc3c2c1C(=O)c1ccccc1-3	30*	63*	7	14	Arr-AP2 CP1=34;GST-FITC bead=91*
COc1ccc(-c2nc(CN3CCN(C(=O)c4ccco4)CC3)c(C)o2)c(OC)c1C	115	54*	x	x	Arr-AP2 CP1=-8;GST-FITC bead=-2
CCC(C)(C)NC(=O)C(c1cccnc1)N(C(=O)c1csnn1)c1ccccc1 (stereo not given)	106	54*	11	15	Arr-AP2 CP1=0;GST-FITC bead=-8
COc1ccc(NC(=O)C2CCCN(S(=O)(=O)c3c(C)[nH]c(=O)[nH]c3=O)C2)cc1OC (stereo not given)	107	60*	x	11	Arr-AP2 CP1=-10;GST-FITC bead=-3
COc1cccc(CN(C)CC(=O)Nc2cc3oc4ccccc4c3cc2OC)c1	109	3	9	9	Arr-AP2 CP1=1;GST-FITC bead=0
O=C(NC1=NCCS1)c1ccc(Cl)c(S(=O)(=O)N2CCCC2)c1	98	45	10	13
Cc1ccc(N2CC(C(=O)NCCS(=O)(=O)N3CCN(c4ccccc4F)CC3)CC2=O)cc1 (stereo not given)	97	-2	x	x
COC(=O)c1ccc(C(=O)Nc2ccc(C(C)C)cc2N)cc1	99	57*	9	17	Arr-AP2 CP1=15;GST-FITC bead=-2
COc1cc(/C=C/C(=O)O)ccc1OS(=O)(=O)c1cc(Br)ccc1C	108	56*	x	x	Arr-AP2 CP1=-7;GST-FITC bead=5
CCOC(=O)C1=C(COC(=O)CCOc2ccccc2)NC(=O)NC1C (stereo not given)	101	-8	x	x	Arr-AP2 CP1=-10;GST-FITC bead=-11
Cc1ccc(NC(=O)Nc2cnccn2)c(C)c1	101	0	x	x	Arr-AP2 CP1=-8;GST-FITC bead=-1
Cc1ccc(S(=O)(=O)N2CCCCC2)cc1NC(=O)c1cc(=O)[nH]c2ccccc12	x	67*	x	x	Arr-AP2 CP1=3;GST-FITC bead=-3
Cc1cccc(-n2c(C)cc(/C=C3/C(=N)N4C(c5ccccc5)=CSC4=NC3=O)c2C)c1	97	55*	4	15	Arr-AP2 CP1=-8;GST-FITC bead=1
CCn1cc(/C=C(\NC(=O)c2ccccc2)C(=O)N2CCOCC2)c2ccccc21	95	55*	x	x	Arr-AP2 CP1=3;GST-FITC bead=-3
O=C(CN1CC(=O)Oc2ccccc21)OCC(=O)c1ccccc1	102	1	12	35
COc1ccccc1NC(=O)Nc1cnccn1	90	17	7	12	Arr-AP2 CP1=23;GST-FITC bead=-1
COc1ccc(NS(=O)(=O)c2ccc(OC)c(NC(=O)CNC(=O)c3ccc(OC)cc3)c2)cc1	106	2	x	x
Cc1cccc(C(=O)Oc2ccc(/C=N/NC(=O)Cc3ccc([N+](=O)[O-])cc3)cc2)c1	87	105*	16	10	Arr-AP2 CP1=-3;GST-FITC bead=59*
CCc1c(C)nc(N2CCN(c3ccccc3)CC2)[nH]c1=O	116	9	x	x
O=C1C=CC(=O)N1c1ccc(O)cc1	93	44	7	x
CCOc1ccc(OCCC(=O)Nc2ccc3c(c2)OCO3)cc1	106	3	x	x	Arr-AP2 CP1=-1;GST-FITC bead=-3
CC(Nc1ncnc2sccc12)c1ccccc1 (stereo not given)	98	-29	x	x
Cc1ccc(CN2C(=O)CCC2C(=O)NCCc2ccccc2)cc1 (stereo not given)	95	-2	x	x
O=c1c(Cc2c(F)cccc2Cl)c(O)ccn1CCCn1ccnc1	93	63*	11	22	Arr-AP2 CP1=-3;GST-FITC bead=-7
O=C(NNC1=NS(=O)(=O)c2ccccc21)c1ccc(Cl)cc1	94	58*	20	12	Arr-AP2 CP1=-11;GST-FITC bead=0
SMILES	DSG3 Ab inh	Arrestin-AP2 inh	Avidin bead fluor	GSH bead fluor	others
CCN1/C(=C2/SC(=S)NC2=O)Sc2ccccc21	93	8	23	8
COc1ccc(C(=O)/C=C2/Sc3cc4c(cc3N2C)OCO4)cc1	110	36	8	10
COCCNC(=O)c1cccc(S(=O)(=O)N2CC3(C)CC2CC(C)(C)C3)c1 (stereo not given)	102	63*	x	x	Arr-AP2 CP1=-2;GST-FITC bead=1
Cc1ccc(NC(=O)c2ccc(=O)[nH]c2)cc1S(=O)(=O)N1CCCCC1	107	12	x	x	Arr-AP2 CP1=-7;GST-FITC bead=-5
O=C(Cn1nnnc1CN1CCOCC1)N1CCC(c2cccc(Cl)c2)C1 (stereo not given)	107	18	x	x
CCCC1(c2ccccc2)NC(=O)N(CC(=O)Nc2ccc3c(c2)OCCO3)C1=O (stereo not given)	101	65*	x	x	Arr-AP2 CP1=20;GST-FITC bead=1
C[C@H](CO)N1C[C@H](C)[C@@H](CN(C)Cc2ccc(O)cc2)OCc2cnnn2CCCC1=O	108	x	x	x
CC1(c2ccc(OC(F)F)cc2)NC(=O)N(CC(=O)Nc2ccc(OC(F)F)cc2)C1=O (stereo not given)	115	7	x	x
CC1CC(C)CN(CCCNC(=O)c2cc3c(=O)[nH]c4ccccc4c3n2C)C1 (stereo not given)	98	60*	6	11	Arr-AP2 CP1=-8;GST-FITC bead=-12
CCOC(=O)C1=C(COC(=O)COc2ccccc2OCC)NC(=O)NC1C (stereo not given)	102	-4	x	x	Arr-AP2 CP1=-1;GST-FITC bead=-11
